Assay outcomes as filed in PubChem.
VIM-2 inhibitor – VIM-2 metallo-beta-lactamase inhibitors, primary screen, biochemical, epi-absorbance readout, Pseudomonas aeruginosa enzyme; purified VIM-2, nitrocefin hydrolysis, epi-absorbance fluorescence; inhibition, % at 5.6 µM; AID 1527, 2009; actives 0.89% (n = 290,000);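 active means inhibition above the mean of all tested compounds plus 3 SD, cutoff set per screening run, cut at about 7.5% in these data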;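 further: red hydrolysis product quenches plate fluorescence so inhibitors raise well fluorescence; 0% = enzyme with DMSO and 100% = DMSO without enzyme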
CTSL1 counter – Fasciola hepatica cathepsin L1 inhibitors, primary screen, counter-screen for PFM18AAP inhibitor project, biochemical, QFRET, fluorogenic peptide substrate; inhibition, % at 5.96 µM; recombinant F. hepatica cathepsin L1, Z-Leu-Arg-MCA fluorescence; actives 0.49% (n = 300,000);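 active means inhibition above the mean of all tested compounds plus 3 SD, set per screening campaign, cut at about 17% in these data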;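 further: 0% = plate median of test compound wells and 100% = 1 µM Z-Phe-Ala-diazomethylketone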
IMP-1 inh – IMP-1 metallo-beta-lactamase inhibitors, primary screen, biochemical, epi-absorbance readout, Pseudomonas aeruginosa enzyme; metallo-beta-lactamase IMP-1 (Pseudomonas aeruginosa); actives 0.45% (n = 290,000); purified IMP-1, nitrocefin hydrolysis, epi-absorbance fluorescence; inhibition, % at 5.6 µM;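 active means inhibition above the mean plus 3 SD of all compounds in the same screening run, cut at about 4.5% in these data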;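 further: 0% = IMP-1 with DMSO and 100% = DMSO wells lacking enzyme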
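Material – recombinant IMP-1 enzyme, purified · Amount – IMP-1 0.2 nM before substrate addition · Medium – HEPES buffer pH 7.1 with ZnSO4 and Brij 35 · Timing – 25 °C, 15 min preincubation, 25 min reaction · Measured by – plate fluorescence quenching by hydrolysis product, ex 480/em 530 nm · Read-out – percent enzyme inhibition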
M18AAP inhibitor – PfM18AAP inhibitors, malaria aminopeptidase, primary screen, biochemical, QFRET, recombinant enzyme; M18 aspartyl aminopeptidase (Plasmodium falciparum 3D7); inhibition, % at 7.35 µM; actives 1.2% (n = 290,000); H-Glu-NHMec fluorogenic cleavage;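 active means inhibition above the campaign mean inhibition over all tested compounds plus 3 SD, cut at about 28% in these data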;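 further: 0% = plate median of test compound wells and 100% = 2 mM ZnCl2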
Active calls of the source: *. Sampled rows, rich in hits. Any-hit rate of the full collection: about 2.7%.

Results for CC(C)n1c(SCC(=O)NCc2ccco2)nnc1C1CC1 ?
VIM-2 inhibitor: -2; CTSL1 counter: 3; IMP-1 inh: -2; M18AAP inhibitor: 28*

What do the screens show for `CCOC(=O)C1(Cc2ccccc2)CCN(Cc2cccc(OC)c2O)CC1`?
VIM-2 inhibitor: -2; CTSL1 counter: 18*; IMP-1 inh: -2; M18AAP inhibitor: 3

How did O=c1c2[nH]c3ccc(F)cc3c2ncn1CCCn1ccnc1 do in these assays?
VIM-2 inhibitor: 8.0*; CTSL1 counter: -1; IMP-1 inh: 0; M18AAP inhibitor: -14

Results for O=C(O)CN1C(=O)/C(=C/c2ccc(SCc3ccccc3)o2)SC1=S ?
VIM-2 inhibitor: 4; IMP-1 inh: 4.7*; M18AAP inhibitor: 8

How did CSc1nc(NCC(C)C)c2c3c(sc2n1)CN(C)CC3 do in these assays?
VIM-2 inhibitor: 8.4*; CTSL1 counter: 4; IMP-1 inh: 0; M18AAP inhibitor: 6

Results for O=C(NNC1=Nc2cc([N+](=O)[O-])ccc2OC1)c1ccccc1Cl ?
VIM-2 inhibitor: -4; CTSL1 counter: 0; IMP-1 inh: -3; M18AAP inhibitor: 11

What do the screens show for `COCCCn1c(C(=O)NCCN2CCOCC2)cc2c(=O)n3ccccc3nc21`?
VIM-2 inhibitor: 2; CTSL1 counter: 4; IMP-1 inh: -3; M18AAP inhibitor: 12

How did O=C(O)c1ccc(N/N=C/c2ccc(C(F)(F)F)cc2)cc1 do in these assays?
VIM-2 inhibitor: -1; CTSL1 counter: 6; IMP-1 inh: 0; M18AAP inhibitor: -17

Results for CC(=O)Nc1ccc(S(=O)(=O)NCCC(=O)N2CCc3ccccc32)cc1 ?
VIM-2 inhibitor: -2; CTSL1 counter: -2; IMP-1 inh: -1; M18AAP inhibitor: -2

How did CCC(C(=O)Nc1ccc(C(=O)Nc2ccccc2C(=O)O)cc1)c1ccccc1 (stereo not given) do in these assays?
VIM-2 inhibitor: -3; IMP-1 inh: -3; M18AAP inhibitor: -4

What do the screens show for `Cc1cc(C)cc(NC(=O)CN(c2ccc(F)cc2)S(C)(=O)=O)c1`?
VIM-2 inhibitor: -3; CTSL1 counter: 0; IMP-1 inh: 7.4*; M18AAP inhibitor: 1

Results for Cn1nc(-c2ccccn2)nc2c(=O)n(C)c(=O)nc1-2 ?
VIM-2 inhibitor: -3; CTSL1 counter: 114*; IMP-1 inh: -3; M18AAP inhibitor: 23

How did COc1ccc(C2CC(c3ccccc3)=NN2C(=O)COC(=O)c2ccc(Cl)nc2)cc1 (stereo not given) do in these assays?
VIM-2 inhibitor: -2; CTSL1 counter: -6; IMP-1 inh: -4; M18AAP inhibitor: 0

Results for O=C(CCC1CCCN(C(=O)c2cccc(F)c2)C1)N1CCN(c2ccccn2)CC1 (stereo not given) ?
VIM-2 inhibitor: -2; CTSL1 counter: 2; IMP-1 inh: -5; M18AAP inhibitor: 0

How did Cc1ccc(-c2cc(C(=O)O)c3ccccc3n2)c(C)c1 do in these assays?
VIM-2 inhibitor: -1; CTSL1 counter: 2; IMP-1 inh: -2; M18AAP inhibitor: 1

How did Cc1occc1C(=O)NNC(=S)Nc1ccccc1 do in these assays?
VIM-2 inhibitor: -3; CTSL1 counter: -1; IMP-1 inh: -3; M18AAP inhibitor: 15

What do the screens show for `CCOc1cc(NC(=S)Nc2ccc(Cl)cc2)c(OCC)cc1NC(C)=O`?
VIM-2 inhibitor: -4; CTSL1 counter: 2; IMP-1 inh: -2; M18AAP inhibitor: 31*

What do the screens show for `Cc1ccnc(Sc2ccc([N+](=O)[O-])cc2[N+](=O)[O-])n1`?
VIM-2 inhibitor: -3; CTSL1 counter: -1; IMP-1 inh: -6; M18AAP inhibitor: 4

How did CSc1nnc(-c2cc[n+](C)cc2)n1CCO do in these assays?
VIM-2 inhibitor: -4; CTSL1 counter: 1; IMP-1 inh: 4.9*; M18AAP inhibitor: 6

What do the screens show for `Cc1ccccc1NC(=S)NCCSc1ccc(Cl)cc1`?
VIM-2 inhibitor: -3; CTSL1 counter: 0; IMP-1 inh: 50*; M18AAP inhibitor: 6

How did COc1ccc(NC(=S)Nc2ccccc2)c(OC)c1 do in these assays?
VIM-2 inhibitor: 1; CTSL1 counter: -7; IMP-1 inh: 1; M18AAP inhibitor: -6

Results for CC(NC(=O)C12CC3CC(CC(C3)C1)C2)C(=O)N/N=C/C1=C(N2CCOCC2)C(=C\c2ccccc2)/CC1 (stereo not given) ?
VIM-2 inhibitor: -5; CTSL1 counter: 4; IMP-1 inh: -3; M18AAP inhibitor: -3

Results for Cc1ccc(NC(=O)CSc2nc3ccccc3nc2N2CCOCC2)cc1 ?
VIM-2 inhibitor: -3; CTSL1 counter: 3; IMP-1 inh: -1; M18AAP inhibitor: -5

Results for CCOC(=O)C(Cc1ccc(O)cc1)NC(=O)CNC(=O)C(CC(C)C)NC(=O)OC(C)(C)C (stereo not given) ?
VIM-2 inhibitor: 0; CTSL1 counter: 29*; IMP-1 inh: -5; M18AAP inhibitor: -14

What do the screens show for `N=c1sccn1CC(=O)Nc1cccc(S(=O)(=O)N2CCCCCC2)c1`?
VIM-2 inhibitor: -2; CTSL1 counter: -11; IMP-1 inh: -1; M18AAP inhibitor: -7

Results for CCSc1nnc(NC(=O)CSc2nnc(CNC(=O)c3ccc(OC)cc3)o2)s1 ?
VIM-2 inhibitor: -5; CTSL1 counter: -5; IMP-1 inh: -5; M18AAP inhibitor: 5

What do the screens show for `Cc1[nH]c2ccccc2c1SCC(=O)NC1CCCCC1`?
VIM-2 inhibitor: -2; CTSL1 counter: 23*; IMP-1 inh: -2; M18AAP inhibitor: -8

What do the screens show for `COc1ccc2oc(C(=O)c3ccccc3)c(N)c2c1`?
VIM-2 inhibitor: 1; CTSL1 counter: 4; IMP-1 inh: 0; M18AAP inhibitor: 2

How did COc1ccc(OC)c(/C=C2\N=C(c3ccccc3)OC2=O)c1 do in these assays?
VIM-2 inhibitor: 10*; CTSL1 counter: 2; IMP-1 inh: 0; M18AAP inhibitor: -3

How did O=C(COC(=O)COc1ccccc1Cc1ccccc1)Nc1cccnc1Cl do in these assays?
VIM-2 inhibitor: -2; CTSL1 counter: 2; IMP-1 inh: -1; M18AAP inhibitor: 3

What do the screens show for `Clc1cccc(Nc2c3c(nc4ncnn24)CCC3)c1`?
VIM-2 inhibitor: 4; CTSL1 counter: -2; IMP-1 inh: -3; M18AAP inhibitor: -5

Results for CN1CCc2nc3sc(C(=O)NCc4ccccc4)c(N)c3cc2C1 ?
VIM-2 inhibitor: -3; CTSL1 counter: -1; IMP-1 inh: -2; M18AAP inhibitor: 29*

Results for Cc1c(C)c2ccc(OCC(=O)NCCN3CCOCC3)cc2oc1=O ?
VIM-2 inhibitor: 1; CTSL1 counter: 0; IMP-1 inh: -3; M18AAP inhibitor: 2

Results for COc1ccc(/C=N/NC(=O)c2cc3c(ccc4ccccc43)o2)cc1OC ?
VIM-2 inhibitor: -2; IMP-1 inh: -1; M18AAP inhibitor: 0
